Consider 16 molecules from PubChem BioAssay.

Test [1] can be described thus: reducers of endogenous Her2 protein level, primary screen, SKBR3 breast tumor cells, AlphaScreen, ATP viability (AID 461;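 active means Her2 level under about 52% in both replicate screens, with viability over 70% of control, limit read from the data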;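 on Her2 level: lower value means less Her2 protein in the cells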;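 on viability: percent of carrier control wells set as 100% viability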). Conditions: 18-24 h, measured here: SKBR3 viability, ATP luminescence, at 10 µM.
The target in test [2] is Receptor tyrosine-protein kinase erbB-2 (Homo sapiens) (UniProt P04626). The test is described as above. Particulars: 18-24 h, at 10 µM, stronger effect = lower value.
Chain of Receptor tyrosine-protein kinase erbB-2 (Homo sapiens) (P04626 whole entry, looked up): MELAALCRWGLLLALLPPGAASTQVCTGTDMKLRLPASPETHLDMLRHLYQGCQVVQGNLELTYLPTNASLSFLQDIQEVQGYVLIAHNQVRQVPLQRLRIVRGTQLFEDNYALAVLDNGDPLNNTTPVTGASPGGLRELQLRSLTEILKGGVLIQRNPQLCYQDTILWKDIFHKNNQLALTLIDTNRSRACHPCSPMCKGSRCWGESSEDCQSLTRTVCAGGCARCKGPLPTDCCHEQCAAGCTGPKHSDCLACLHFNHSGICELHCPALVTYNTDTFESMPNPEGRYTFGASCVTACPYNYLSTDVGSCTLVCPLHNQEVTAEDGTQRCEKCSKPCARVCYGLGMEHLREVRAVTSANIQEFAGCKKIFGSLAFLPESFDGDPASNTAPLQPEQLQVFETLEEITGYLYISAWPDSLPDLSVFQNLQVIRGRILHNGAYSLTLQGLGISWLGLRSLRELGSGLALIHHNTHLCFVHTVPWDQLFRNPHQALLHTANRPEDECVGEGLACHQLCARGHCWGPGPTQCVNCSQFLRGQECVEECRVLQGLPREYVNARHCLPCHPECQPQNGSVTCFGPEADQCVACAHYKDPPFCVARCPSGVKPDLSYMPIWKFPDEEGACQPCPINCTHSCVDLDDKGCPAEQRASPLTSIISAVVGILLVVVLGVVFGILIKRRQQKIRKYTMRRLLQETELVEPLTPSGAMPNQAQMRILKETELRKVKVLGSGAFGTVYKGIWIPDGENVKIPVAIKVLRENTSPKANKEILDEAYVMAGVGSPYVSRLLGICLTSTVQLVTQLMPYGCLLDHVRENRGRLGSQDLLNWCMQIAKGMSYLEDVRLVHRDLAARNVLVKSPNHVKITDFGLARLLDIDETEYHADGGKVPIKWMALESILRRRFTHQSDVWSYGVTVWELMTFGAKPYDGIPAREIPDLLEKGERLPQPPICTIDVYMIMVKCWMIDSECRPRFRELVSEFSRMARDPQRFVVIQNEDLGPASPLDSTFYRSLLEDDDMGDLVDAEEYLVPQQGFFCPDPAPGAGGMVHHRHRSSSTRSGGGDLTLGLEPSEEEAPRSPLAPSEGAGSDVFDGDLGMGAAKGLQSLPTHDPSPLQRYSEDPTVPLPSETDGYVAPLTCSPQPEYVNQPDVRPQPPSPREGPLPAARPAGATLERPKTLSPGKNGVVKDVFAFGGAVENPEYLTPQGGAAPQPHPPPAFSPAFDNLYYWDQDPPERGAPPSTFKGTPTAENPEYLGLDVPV
A short description of test [3]: SK-BR-3 cell growth inhibitors, pilot screen, 24 h, human (AID 572;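 active means viability at or below 10% of carrier control in both of two separate runs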;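 further: compound exposure lasted between 18 and 24 h rather than exactly 24 h; 100% = carrier-treated control wells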). Particulars: SK-BR-3 viability, CellTiter-Glo luminescence, at 10 µM, stronger effect = lower value.
Test [4] is described as follows: HUVEC growth inhibition – cell-based, human, primary screen (AID 575;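 active means viability at or below 30% in both replicate assays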;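 further: 100% = median of untreated cell wells with 0.1% DMSO on each plate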). Particulars: HUVEC proliferation, CellTiter-Glo luminescence, 72 h; at 10 µM; stronger effect = lower value. Summed up:
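Timing: 72 h treatment at 37 °C; material: HUVEC primary cells; technique: CellTiter-Glo luminescence measuring cellular ATP; controls: vehicle and MePR control wells; measure: percent of median DMSO-control luminescence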

Test [5] can be described thus: growth inhibitors of H69AR lung tumor, primary screen, human, duplicate replicates (AID 580;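 active means viability at or under a set limit in both replicates, limit being median viability minus 3 SD, cut at about 48% in these data, passing the limit was not always enough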;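 further: 100% = mean luminescence of untreated wells and 0% = no signal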). Particulars: H69AR lung tumor cells viability, ATP luminescence, 72 h; at 10 µM; stronger effect = lower value.
Test [6] in a line: reversal of MRP1-mediated doxorubicin resistance, pilot screen, H69AR cells, doxorubicin co-treatment (AID 601;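 active means viability loss from added drug above about 55%, and viability with drug at most 40%, in both replicates, limit read from the data, passing the limit was not always enough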). Conditions: CellTiter-Glo, 72 h, at 10 µM; for differential viability (reversal): stronger effect = higher value.
Test [7] can be described thus: 384-well plate pilot, post-Golgi transport modulator project, inhibition of yeast transport mutant growth (AID 636; in the data active means inhibition above about 31%). Conditions: absorbance 615 nm, about 18 h, stronger effect = higher value.
Test [8] in a line: growth suppression of yeast trafficking mutant, preliminary HTS, modulators of trafficking downstream of Golgi apparatus project, 1536-format plate, OD 615 nm (AID 637). Particulars: yeast transport mutant growth, absorbance 615 nm, 18 h; stronger effect = higher value.
The mark [9] stands for this setting: H69AR cells + 2 uM doxorubicin, measured here: viability with 2 uM doxorubicin, stronger effect = lower value.
[10] abbreviates: H69AR cells, compound alone cytotoxicity.

Each structure is given as a SMILES string. The source made the active and inactive calls. Unless noted, no stated cut-off is given here; in the data, active means inhibition above about 30%; inactive means the rest.

As to `COCCNC(=O)CCc1nc(-c2ccccc2)no1`, the viability in test [1] is 87%; in test [3], 87% (inactive); in test [4], 92.6% (inactive); in test [5], 103% (inactive); in test [6] (setting [9]) it was 98.1%; in test [6] (setting [10]), 103%. Moreover, the Her2 level in test [2] was 103% (inactive). Also, the differential viability (reversal) in test [6] (H69AR cells + 2 uM doxorubicin) was 5.2% (inactive). For the same molecule, the inhibition in test [7] is -3.47% (inactive); in test [8], 2.7% (inactive).
In the case of `O=S(=O)(c1ccc(Br)s1)N1CCCCC1`, the viability in test [1] is 96.5%; in test [3] it was 96.5% (inactive); in test [4], 89.5% (inactive); in test [5], 94% (inactive); in test [6] (setting [9]), 91.1%; in test [6] (setting [10]), 94%. Further, the Her2 level in test [2] is 97.5% (inactive). Also, in test [6] (H69AR cells + 2 uM doxorubicin), the differential viability (reversal) is 2.88% (inactive). Further, the inhibition in test [7] was -1.32% (inactive); in test [8], -2.13% (inactive).
On to `COc1cc2c(cc1OC)-c1cc(OCc3cccnc3)nc(=O)n1CC2`, for which the viability is 92% in test [1]; 92% (inactive) in test [3]; 99.7% (inactive) in test [4]; 92.9% (inactive) in test [5]; 90.8% in test [6] (setting [9]); 92.9% in test [6] (setting [10]). Also, the Her2 level in test [2] was 106% (inactive). In test [6] (H69AR cells + 2 uM doxorubicin), the differential viability (reversal) is 2.05% (inactive). The inhibition in test [7] is -3.73% (inactive); in test [8], 9.19% (inactive).
Take `O=S(=O)(Nc1cccnc1)c1cc(Cl)ccc1Cl`: the viability in test [1] is 77.5%; in test [3], 77.5% (inactive); in test [4], 92.2% (inactive); in test [5], 82.8% (inactive); in test [6] (setting [9]), 87.7%; in test [6] (setting [10]), 82.8%. Besides, in test [2], the Her2 level is 96% (inactive). In test [6] (H69AR cells + 2 uM doxorubicin), the differential viability (reversal) was -4.94% (inactive). Further, the inhibition in test [7] was -1.03% (inactive); in test [8], -3% (inactive).
Turning to `CN(Cc1ccccc1)Cc1nc2c(c(=O)n(C)c(=O)n2C)n1Cc1ccc(Cl)cc1`, the viability in test [1] was 67.5%; in test [3], 67.5% (inactive); in test [4], 84.1% (inactive); in test [5] it was 86% (inactive); in test [6] (setting [9]), 84.2%; in test [6] (setting [10]) it was 86%. In test [2], the Her2 level is 102% (inactive). For the same molecule, the differential viability (reversal) in test [6] (H69AR cells + 2 uM doxorubicin) was 1.76% (inactive). For the same molecule, the inhibition in test [7] is -0.67% (inactive); in test [8], 7.05% (inactive).
Regarding `CCc1ccc(NS(=O)(=O)c2cccs2)cc1`, the viability in test [1] was 97.5%; in test [3], 97.5% (inactive); in test [4], 101% (inactive); in test [5], 96% (inactive); in test [6] (setting [9]), 94%; in test [6] (setting [10]), 96%. Moreover, the Her2 level in test [2] was 102% (inactive). For the same molecule, the differential viability (reversal) in test [6] (H69AR cells + 2 uM doxorubicin) is 2% (inactive). Also, the values for the inhibition in test [7] and in test [8] were -2.24% (inactive) and 1.48% (inactive), respectively.
On to `COc1ccccc1OCC(=O)Nc1ccc(S(=O)(=O)Nc2nc(C)cc(C)n2)cc1`, for which the viability in test [1] was 90.5%; in test [3] it was 90.5% (inactive); in test [4], 98.7% (inactive); in test [5] it was 96.3% (inactive); in test [6] (setting [9]) it was 88.5%; in test [6] (setting [10]), 96.3%. Also, in test [2], the Her2 level is 184% (inactive). Moreover, the differential viability (reversal) in test [6] (H69AR cells + 2 uM doxorubicin) is 7.8% (inactive). The inhibition was -3.59% (inactive) in test [7] and -5.5% (inactive) in test [8].
With `COc1ccc(OC)c(NC(=O)C2CCN(c3cc(-c4ccccc4)nc4ncnn34)CC2)c1`, the viability in test [1] is 95.5%; in test [3], 95.5% (inactive); in test [4], 71% (inactive); in test [5], 75.4% (inactive); in test [6] (setting [9]) it was 76.1%; in test [6] (setting [10]), 75.4%. In addition, the Her2 level in test [2] is 76.5% (inactive). Further, the differential viability (reversal) in test [6] (H69AR cells + 2 uM doxorubicin) was -0.75% (inactive). The inhibition is -0.66% (inactive) in test [7] and -0.48% (inactive) in test [8].
Take `CCOc1cc(C2C(C(=O)c3ccccc3)=C(C(=O)OC)Nc3nnnn32)ccc1O` (stereo not given): the viability in test [1] was 113%; in test [3] it was 113% (inactive); in test [4] it was 91.6% (inactive); in test [5], 97.6% (inactive); in test [6] (setting [9]), 81.2%; in test [6] (setting [10]), 97.6%. The Her2 level in test [2] is 96% (inactive). Also, in test [6] (H69AR cells + 2 uM doxorubicin), the differential viability (reversal) is 16.4% (inactive). For the same molecule, the inhibition in test [7] was -1.84% (inactive); in test [8] it was -5.45% (inactive).
In the case of `CN(C(=O)c1ccccc1Cl)c1ccccc1`, the viability in test [1] is 93.5%; in test [3], 93.5% (inactive); in test [4], 92.8% (inactive); in test [5], 106% (inactive); in test [6] (setting [9]) it was 82%; in test [6] (setting [10]), 106%. For the same molecule, in test [2], the Her2 level was 83.5% (inactive). In test [6] (H69AR cells + 2 uM doxorubicin), the differential viability (reversal) is 23.6% (inactive). In addition, the figures for the inhibition in test [7] and in test [8] were -8.63% (inactive) and 0.95% (inactive), respectively.
Regarding `CCOC(=O)C1=C(C)NC(C)=C(C(=O)OCC)C1c1cc(N)ccc1OC(F)F`, the viability in test [1] was 78.5%; in test [3], 78.5% (inactive); in test [4], 76.6% (inactive); in test [5], 111% (inactive); in test [6] (setting [9]), 106%; in test [6] (setting [10]), 111%. For the same molecule, the Her2 level in test [2] is 108% (inactive). The differential viability (reversal) in test [6] (H69AR cells + 2 uM doxorubicin) is 4.41% (inactive). For the same molecule, the results for the inhibition in test [7] and in test [8] were 0.91% (inactive) and -7.21% (inactive), respectively.
For the molecule `N#Cc1cn(CC(=O)N2CCCC2)c2ccccc12`, the viability in test [1] is 118%; in test [3], 118% (inactive); in test [4], 100% (inactive); in test [5] it was 93.6% (inactive); in test [6] (setting [9]), 85.2%; in test [6] (setting [10]) it was 93.6%. Further, in test [2], the Her2 level is 85% (inactive). The differential viability (reversal) in test [6] (H69AR cells + 2 uM doxorubicin) is 8.44% (inactive). The inhibition was -3.29% (inactive) in test [7] and 1.15% (inactive) in test [8].
As for `c1ccc2c(c1)Cn1c-2nc2ccccc21`, the viability is 114% in test [1]; 114% (inactive) in test [3]; 120% (inactive) in test [4]; 78.4% (inactive) in test [5]; 79.9% in test [6] (setting [9]); 78.4% in test [6] (setting [10]). The Her2 level in test [2] was 95% (inactive). Further, in test [6] (H69AR cells + 2 uM doxorubicin), the differential viability (reversal) is -1.54% (inactive). Moreover, the inhibition in test [7] was -6.35% (inactive); in test [8], 1% (inactive).
As to `COc1ccc(S(=O)(=O)Nc2ccc(F)c(F)c2)cc1Cl`, the viability was 74% in test [1]; 74% (inactive) in test [3]; 90.4% (inactive) in test [4]; 90.2% (inactive) in test [5]; 92.8% in test [6] (setting [9]); 90.2% in test [6] (setting [10]). Moreover, the Her2 level in test [2] was 82.5% (inactive). Also, the differential viability (reversal) in test [6] (H69AR cells + 2 uM doxorubicin) was -2.64% (inactive). Besides, the inhibition is -4.59% (inactive) in test [7] and 4.26% (inactive) in test [8].
For `CN(C)S(=O)(=O)N1CCN(C(=O)N(c2ccccc2)c2ccccc2)CC1`, the viability in test [1] was 81.5%; in test [3], 81.5% (inactive); in test [4], 99.4% (inactive); in test [5], 97.5% (inactive); in test [6] (setting [9]) it was 102%; in test [6] (setting [10]), 97.5%. In addition, the Her2 level in test [2] is 154% (inactive). Also, in test [6] (H69AR cells + 2 uM doxorubicin), the differential viability (reversal) is -4.56% (inactive). The inhibition in test [7] is 1.28% (inactive); in test [8] it was 12.7% (inactive).
Regarding `COc1ccc(N(CC(=O)NC2CCCC2)C(=O)Cn2nnc(-c3ccc(C)cc3)n2)cc1`, the viability in test [1] was 79%; in test [3], 79% (inactive); in test [4], 95.5% (inactive); in test [5] it was 89.1% (inactive); in test [6] (setting [9]) it was 93.1%; in test [6] (setting [10]), 89.1%. Besides, the Her2 level in test [2] was 99.5% (inactive). In addition, the differential viability (reversal) in test [6] (H69AR cells + 2 uM doxorubicin) was -4.01% (inactive). Further, the inhibition in test [7] was 2.76% (inactive); in test [8] it was -7.58% (inactive).

In general, viability refers to a read-out of living cells in per cent, often relative to untreated cells. One may read the inhibition as the relative decrease from the control value, in per cent.
